Key:
Type in all cases: functional
A498 = assay: Cytotoxicity against human A498 cells assessed as growth inhibition after 48 hrs by SRB assay
Outline: (§1)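 NCI 60-cell-line five-dose screen at […]. Drug exposure was 48 h, followed by sulforhodamine B protein staining. GI50, TGI and LC50 were calculated against a time-zero control and untreated plates, with dose–response curves plotted from log10 concentration.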

[1] = (§2) Cytotoxicity against human OVCAR5 cells assessed as growth inhibition after 48 hrs by SRB assay; details: OVCAR-5, 48 h
Outline: (§3)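 NCI 60-cell-line screen, five-dose stage: each cell line exposed for 48 h to five concentrations spanning five log steps; cellular protein measured by sulforhodamine B colorimetry. A time-zero cell control and plates without drug are used to derive GI50, TGI and LC50 from log-concentration dose-response curves.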

OVCAR-5 = assay: as §2; outline: as §3
[2] = (§4) Cytotoxicity against human EKVX cells assessed as growth inhibition after 48 hrs by SRB assay; outline: as §1
EKVX = assay: as §4; outline: as §1
SF-268 = assay: Cytotoxicity against human SF268 cells assessed as growth inhibition after 48 hrs by SRB assay; outline: as §3
SNB-19 = assay: Cytotoxicity against human SNB19 cells assessed as growth inhibition after 48 hrs by SRB assay
Outline: (§5)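 NCI 60-cell-line screen, two stages. Five-dose testing at […]. Cellular protein measured by sulforhodamine B colorimetry after 48 h drug exposure. A time-zero control and drug-free plates are used to derive GI50, TGI and LC50 from dose-response curves plotted as log10 concentration per cell line.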

Malme-3M = assay: Cytotoxicity against human MALME-3M cells assessed as growth inhibition after 48 hrs by SRB assay; outline: as §1
SK-MEL-2 = assay: Cytotoxicity against human SK-MEL-2 cells assessed as growth inhibition after 48 hrs by SRB assay; outline: as §3
[3] = (§6) Cytotoxicity against human UO31 cells assessed as growth inhibition after 48 hrs by SRB assay; details: UO-31, 48 h; outline: as §5
UO-31 = assay: as §6; outline: as §5
T47D = assay: Cytotoxicity against human T47D cells assessed as growth inhibition after 48 hrs by SRB assay; outline: as §5
A549 = assay: Cytotoxicity against human A549 cells assessed as growth inhibition after 48 hrs by SRB assay; outline: as §1
K562 = assay: Cytotoxicity against human K562 cells assessed as growth inhibition after 48 hrs by SRB assay; outline: as §1
HL-60(TB) = assay: Cytotoxicity against human HL-60(TB) cells assessed as growth inhibition after 48 hrs by SRB assay
Outline: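 NCI 60-cell panel five-concentration stage (0.01, 0.1, 1, 10, 100) in HL-60(TB). Cellular protein was measured by sulforhodamine B colorimetry after 48 h of exposure. A time-zero cell control and untreated plates allowed calculation of GI50, TGI and LC50. These were read from log10 concentration dose-response curves.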

MDA-MB-468 = assay: Cytotoxicity against human MDA-MB-468 cells assessed as cell growth at 10 uM after 48 hrs by SRB assay; details: MDA-MB-468, 48 h, read-out: Activity
Outline: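 First stage of the NCI 60 human tumour cell line screen: a single dose is tested against every line. Cell growth is read as cellular protein by sulforhodamine B colorimetry after 48 h of drug exposure, with reference to a time-zero control and to untreated plates.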

DU-145 = assay: Cytotoxicity against human DU145 cells assessed as growth inhibition after 48 hrs by SRB assay; outline: as §1
MDA-MB-435 = assay: Cytotoxicity against human MDA-MB-435 cells assessed as growth inhibition after 48 hrs by SRB assay; outline: as §3
HCT-116 = assay: Cytotoxicity against human HCT116 cells assessed as growth inhibition after 48 hrs by SRB assay; outline: as §1
MOLT-4 = assay: Cytotoxicity against human MOLT4 cells assessed as growth inhibition after 48 hrs by SRB assay; outline: as §3
UACC-62 = assay: Cytotoxicity against human UACC62 cells assessed as growth inhibition after 48 hrs by SRB assay; outline: as §5
RXF 393 = assay: Cytotoxicity against human RXF393 cells assessed as growth inhibition after 48 hrs by SRB assay; outline: as §3
SF-539 = assay: Cytotoxicity against human SF539 cells assessed as growth inhibition after 48 hrs by SRB assay; outline: as §3
NCI-H23 = assay: Cytotoxicity against human NCI-H23 cells assessed as growth inhibition after 48 hrs by SRB assay; outline: as §3
UACC-257 = assay: (§7) Cytotoxicity against human UACC257 cells assessed as growth inhibition after 48 hrs by SRB assay; outline: as §5
[4] = as §7; details: UACC-257, 48 h; outline: as §5
SK-OV-3 = assay: Cytotoxicity against human SKOV3 cells assessed as growth inhibition after 48 hrs by SRB assay; outline: as §3
OVCAR-3 = assay: Cytotoxicity against human OVCAR3 cells assessed as growth inhibition after 48 hrs by SRB assay; outline: as §3
HT-29 = assay: Cytotoxicity against human HT-29 cells assessed as cell growth at 10 uM after 48 hrs by SRB assay; details: HT-29, 48 h, read-out: Activity

CCSc1nc2ccc3c(c2[nH]1)C(=O)c1ccccc1C3=O
growth inhibition (GI) (A498): Dose-dependent effect | GI50 (A498; A498, 48 h): 4.7 µM | TGI (A498; A498, 48 h): > 100 µM | CC50 (A498; A498, 48 h, read-out: LC50 (the source's name)): > 100 µM | GI50 [1]: 6.25 µM | LC50 [1]: > 100 µM | TGI [1]: > 100 µM | growth inhibition (GI) (OVCAR-5): Dose-dependent effect | GI50 [2]: 2.13 µM | LC50 [2]: > 100 µM | TGI [2]: 29 µM | growth inhibition (GI) (EKVX): Dose-dependent effect | growth inhibition (GI) (SF-268): Dose-dependent effect | GI50 (SF-268; SF-268, 48 h): 18.1 µM | LC50 (concentration killing 50% of cells relative to time zero) (SF-268; SF-268, 48 h): > 100 µM | TGI (SF-268; SF-268, 48 h): > 100 µM | growth inhibition (GI) (SNB-19): Dose-dependent effect | GI50 (SNB-19; SNB-19, 48 h): > 100 µM | LC50 (SNB-19; SNB-19, 48 h): > 100 µM | TGI (SNB-19; SNB-19, 48 h): > 100 µM | GI50 (Malme-3M): 3.58 µM | TGI (Malme-3M): 94 µM | growth inhibition (GI) (Malme-3M): Dose-dependent effect | CC50 (Malme-3M; read-out: LC50 (the source's name)): > 100 µM | growth inhibition (GI) (SK-MEL-2): Dose-dependent effect | GI50 (SK-MEL-2; SK-MEL-2, 48 h): 5.1 µM | LC50 (50% lethal concentration) (SK-MEL-2; SK-MEL-2, 48 h): > 100 µM | TGI (SK-MEL-2; SK-MEL-2, 48 h): > 100 µM | GI50 [3]: 3.31 µM | LC50 [3]: > 100 µM | TGI [3]: > 100 µM | growth inhibition (GI) (UO-31): Dose-dependent effect | GI50 (T47D): 4.21 µM | LC50 (T47D): > 100 µM | TGI (T47D): > 100 µM | growth inhibition (GI) (T47D): Dose-dependent effect | growth inhibition (GI) (A549): Dose-dependent effect | GI50 (A549; A549, 48 h): 9.67 µM | LC50 (concentration killing 50% of cells) (A549; A549, 48 h): > 100 µM | TGI (A549; A549, 48 h): > 100 µM | growth inhibition (GI) (K562): Dose-dependent effect | GI50 (K562; K562, 48 h): 13.5 µM | TGI (K562; K562, 48 h): > 100 µM | CC50 (K562; K562, 48 h, read-out: LC50 (the source's name)): > 100 µM | growth inhibition (GI) (HL-60(TB)): Dose-dependent effect | GI50 (HL-60(TB); HL-60, 48 h): 5.26 µM | LC50 (HL-60(TB); HL-60, 48 h): > 100 µM | TGI (HL-60(TB); HL-60, 48 h): > 100 µM | growth at 10 µM (MDA-MB-468): 35.4% | growth inhibition (GI) (DU-145): Dose-dependent effect | GI50 (DU-145; DU-145, 48 h): 7.02 µM | TGI (DU-145; DU-145, 48 h): > 100 µM | CC50 (DU-145; DU-145, 48 h, read-out: LC50 (the source's name)): > 100 µM | growth inhibition (GI) (MDA-MB-435): Dose-dependent effect | GI50 (MDA-MB-435; MDA-MB-435, 48 h): 76.5 µM | LC50 (MDA-MB-435; MDA-MB-435, 48 h): > 100 µM | TGI (MDA-MB-435; MDA-MB-435, 48 h): > 100 µM | growth inhibition (GI) (HCT-116): Dose-dependent effect | GI50 (HCT-116; HCT-116, 48 h): 5.59 µM | LC50 (HCT-116; HCT-116, 48 h): > 100 µM | TGI (HCT-116; HCT-116, 48 h): > 100 µM | growth inhibition (GI) (MOLT-4): Dose-dependent effect | GI50 (MOLT-4; MOLT-4, 48 h): 4.05 µM | LC50 (50% lethal concentration) (MOLT-4; MOLT-4, 48 h): > 100 µM | TGI (MOLT-4; MOLT-4, 48 h): > 100 µM | growth inhibition (GI) (UACC-62): Dose-dependent effect | GI50 (UACC-62; UACC-62, 48 h): 7.73 µM | LC50 (UACC-62; UACC-62, 48 h): > 100 µM | TGI (UACC-62; UACC-62, 48 h): > 100 µM | growth inhibition (GI) (RXF 393): Dose-dependent effect | GI50 (RXF 393; RXF 393, 48 h): 5.17 µM | TGI (RXF 393; RXF 393, 48 h): > 100 µM | CC50 (RXF 393; RXF 393, 48 h, read-out: LC50 (the source's name)): > 100 µM | growth inhibition (GI) (SF-539): Dose-dependent effect | GI50 (SF-539; SF-539, 48 h): 22.9 µM | TGI (SF-539; SF-539, 48 h): > 100 µM | CC50 (SF-539; SF-539, 48 h, read-out: LC50 (the source's name)): > 100 µM | growth inhibition (GI) (NCI-H23): Dose-dependent effect | GI50 (NCI-H23; NCI-H23, 48 h): 8.6 µM | LC50 (NCI-H23; NCI-H23, 48 h): > 100 µM | TGI (NCI-H23; NCI-H23, 48 h): > 100 µM | growth inhibition (GI) (UACC-257): Dose-dependent effect | GI50 [4]: > 100 µM | LC50 [4]: > 100 µM | TGI [4]: > 100 µM | growth inhibition (GI) (SK-OV-3): Dose-dependent effect | GI50 (SK-OV-3; SK-OV-3, 48 h): 3.8 µM | LC50 (concentration killing 50% of cells present at time zero) (SK-OV-3; SK-OV-3, 48 h): > 100 µM | TGI (SK-OV-3; SK-OV-3, 48 h): > 100 µM | growth inhibition (GI) (OVCAR-3): Dose-dependent effect | GI50 (OVCAR-3; OVCAR-3, 48 h): 10.2 µM | LC50 (50% lethal concentration) (OVCAR-3; OVCAR-3, 48 h): > 100 µM | TGI (OVCAR-3; OVCAR-3, 48 h): > 100 µM | growth at 10 µM (HT-29): 75.2%
